ChEMBL document CHEMBL4699628, “Bivalent HIV-1 fusion inhibitors based on peptidomimetics” (Bioorg Med Chem, 2020)

Experiments:
Type in all cases: cell-based
[1] = Binding affinity to two PBDs of N36 trimer of gp41 in HIV1 NL4-3 infected in human TZM-bl cells assessed as inhibition of viral fusion incubated for 48 hrs by Steady-Glo luciferase assay; conditions: Human immunodeficiency virus 1, NL4-3, TZM-bl
[2] = Cytotoxicity against human TZM-bl cells assessed as reduction in cell viability incubated for 48 hrs by CellTiter 96 aqueous nonradioactive cell proliferation assay
Method in brief: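 TZM-bl cells with serially diluted compounds, no virus, otherwise as in infection assay (48 h culture); viability read by CellTiter 96 non-radioactive cell proliferation assay.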

TZM-bl = assay: Binding affinity to two PBDs of N36 trimer of gp41 in HIV1 NL4-3 infected in human TZM-bl cells assessed as inhibition of viral fusion at 50 uM incubated for 48 hrs by Steady-Glo luciferase assay; conditions: Human immunodeficiency virus 1

Structure (SMILES)	IC50 [1]	CC50 at 48 h [2]	inhibition (TZM-bl)
O=C(O)C[C@H](NC(=O)CCC(=O)NCCOCCOCCOCCOCCOCCOCCOCCOCCOCCNC(=O)CCC(=O)N[C@@H](CC(=O)O)C(=O)Nc1ccc(C(=O)N[C@@H](Cc2c[nH]c3ccccc23)C(=O)O)cc1OCCc1c[nH]c2ccccc12)C(=O)Nc1ccc(C(=O)N[C@@H](Cc2c[nH]c3ccccc23)C(=O)O)cc1OCCc1c[nH]c2ccccc12	36.3 µM	> 50 µM	
CC(C)C[C@H](NC(=O)c1ccc(NC(=O)[C@H](Cc2c[nH]c3ccccc23)NC(=O)CCC(=O)NCCOCCOCCOCCOCCOCCOCCOCCOCCOCCNC(=O)CCC(=O)O)c(OCCc2c[nH]c3ccccc23)c1)C(=O)O		> 50 µM	7%
CC(C)C[C@H](NC(=O)c1ccc(NC(=O)[C@H](Cc2c[nH]c3ccccc23)NC(=O)CCC(=O)NCCOCCOCCOCCOCCOCCOCCOCCOCCOCCOCCOCCNC(=O)CCC(=O)N[C@@H](Cc2c[nH]c3ccccc23)C(=O)Nc2ccc(C(=O)N[C@@H](CC(C)C)C(=O)O)cc2OCCc2c[nH]c3ccccc23)c(OCCc2c[nH]c3ccccc23)c1)C(=O)O	15 µM	> 50 µM	
N[C@@H](CC(=O)O)C(=O)Nc1ccc(C(=O)N[C@@H](Cc2c[nH]c3ccccc23)C(=O)O)cc1OCCc1c[nH]c2ccccc12	1.6 µM	> 50 µM	
CC(C)C[C@H](NC(=O)c1ccc(NC(=O)[C@H](Cc2c[nH]c3ccccc23)NC(=O)CCC(=O)NCCOCCNC(=O)CCC(=O)N[C@@H](Cc2c[nH]c3ccccc23)C(=O)Nc2ccc(C(=O)N[C@@H](CC(C)C)C(=O)O)cc2OCCc2c[nH]c3ccccc23)c(OCCc2c[nH]c3ccccc23)c1)C(=O)O	23.8 µM	> 50 µM	
COc1ccc(C[C@H](NC(=O)CCC(=O)NCCOCCOCCOCCOCCOCCOCCOCCOCCOCCNC(=O)CCC(=O)N[C@@H](Cc2ccc(OC)cc2)C(=O)Nc2ccc(C(=O)N[C@@H](Cc3c[nH]c4ccccc34)C(=O)O)cc2OCCc2c[nH]c3ccccc23)C(=O)Nc2ccc(C(=O)N[C@@H](Cc3c[nH]c4ccccc34)C(=O)O)cc2OCCc2c[nH]c3ccccc23)cc1	10.2 µM	> 50 µM	
COc1ccc(C[C@H](N)C(=O)Nc2ccc(C(=O)N[C@@H](Cc3c[nH]c4ccccc34)C(=O)O)cc2OCCc2c[nH]c3ccccc23)cc1		> 50 µM	0%
CC(C)C[C@H](NC(=O)c1ccc(NC(=O)[C@H](Cc2c[nH]c3ccccc23)NC(=O)CCC(=O)NCCOCCOCCOCCOCCOCCOCCOCCNC(=O)CCC(=O)N[C@@H](Cc2c[nH]c3ccccc23)C(=O)Nc2ccc(C(=O)N[C@@H](CC(C)C)C(=O)O)cc2OCCc2c[nH]c3ccccc23)c(OCCc2c[nH]c3ccccc23)c1)C(=O)O	17 µM	> 50 µM	
CC(C)C[C@H](NC(=O)c1ccc(NC(=O)[C@H](Cc2c[nH]c3ccccc23)NC(=O)CCC(=O)NCCOCCOCCOCCOCCOCCOCCOCCOCCOCCNC(=O)CCC(=O)N[C@@H](Cc2c[nH]c3ccccc23)C(=O)Nc2ccc(C(=O)N[C@@H](CC(C)C)C(=O)O)cc2OCCc2c[nH]c3ccccc23)c(OCCc2c[nH]c3ccccc23)c1)C(=O)O	1.7 µM	> 50 µM	
CC(C)C[C@H](NC(=O)c1ccc(NC(=O)[C@H](Cc2c[nH]c3ccccc23)NC(=O)CCC(=O)NCCOCCOCCOCCNC(=O)CCC(=O)N[C@@H](Cc2c[nH]c3ccccc23)C(=O)Nc2ccc(C(=O)N[C@@H](CC(C)C)C(=O)O)cc2OCCc2c[nH]c3ccccc23)c(OCCc2c[nH]c3ccccc23)c1)C(=O)O	22.8 µM	> 50 µM	
CC(C)C[C@H](NC(=O)c1ccc(NC(=O)[C@H](Cc2c[nH]c3ccccc23)NC(=O)CCC(=O)NCCOCCOCCOCCOCCOCCNC(=O)CCC(=O)N[C@@H](Cc2c[nH]c3ccccc23)C(=O)Nc2ccc(C(=O)N[C@@H](CC(C)C)C(=O)O)cc2OCCc2c[nH]c3ccccc23)c(OCCc2c[nH]c3ccccc23)c1)C(=O)O	17.3 µM	> 50 µM	
CC(C)C[C@H](NC(=O)c1ccc(NC(=O)[C@@H](N)Cc2c[nH]c3ccccc23)c(OCCc2c[nH]c3ccccc23)c1)C(=O)O		> 50 µM	1%
Cc1cn([C@H]2C[C@H](N=[N+]=[N-])[C@@H](CO)O2)c(=O)[nH]c1=O [ZIDOVUDINE]	0.118 µM	> 100 µM	
